In ChEMBL document CHEMBL1138379, “Syntheses of F-18 labeled fluoroalkyltyrosine derivatives and their biological evaluation in rat bearing 9L tumor” (Bioorg Med Chem Lett, 2007) one finds logP, Drug uptake and Ratio data, which are given here for 4 molecules.

Usually logP stands for a log measure of how a compound divides between an organic and an aqueous phase. Lower therefore signals a more hydrophilic compound.

Data set [1] is described as follows: Partition coefficient, log P of the compound. In kind it is physicochemical. The note with it: octanol/water. In short, it runs like this: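 Shake-flask partition between 2.0 mL 1-octanol and 2.0 mL water. 10 µL of HPLC-purified radiotracer added, mixed 2 min at room temperature. Radioactivity counted in 300 µL of each phase to give log P.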
The subject of data set [2] is Lung. The data set can be described thus: Biodistribution in lung of Fisher 344 rat bearing 9L tumor after 30 mins. In kind it is ADME, organism-based. The note with it: in vivo, 0.5 h. In short, it runs like this:
(§1)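 9L tumor cells (5 × 10^6) inoculated into Fisher 344 rats, used 14-18 days later. Rats anesthetized with ethyl ether, given ~3.7 MBq [18F] tracer in 100 µL PBS via tail vein, sacrificed with ether at set times (10-120 min). Tissues dissected, weighed and gamma-counted. Values are %ID/g, mean ± SD, n = 4. Ratios taken from tissue uptake.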

Data set [3] deals with Femur. Nature of the data set: Biodistribution in femur of Fisher 344 rat bearing 9L tumor after 60 mins. The note with it: in vivo, 1 h. The class given is ADME, organism-based. In short, it runs like this: as §1
Data set [4] relates to Blood. The data set can be described thus: Biodistribution in blood of Fisher 344 rat bearing 9L tumor after 60 mins. In kind it is ADME, organism-based. As to conditions: in vivo, 1 h. Put shortly:
as §1

The nature of data set [5]: Ratio of biodistribution in tumor to brain in Fisher 344 rat bearing 9L tumor after 60 mins. The class given is ADME, organism-based. As to conditions: in vivo, 1 h. In short, it runs like this:
as §1

In turn, `NC(Cc1ccc(O)c(CCC[18F])c1)C(=O)O` (stereo not given) gave a lipophilicity (logP) in data set [1] of -1.07. Also, the Drug uptake in data set [2] is listed as 0.78 % ID/g; in data set [3] it was 1.45 % ID/g; in data set [4], 0.64 % ID/g. The Ratio in data set [5] turned out to be 4.05.

Molecule `COc1ccc(CC(N)C(=O)O)cc1CC[18F]` (stereo not given) came in with a log partition coefficient (logP) in data set [1] of -0.75. In addition, the Drug uptake in data set [2] was 0.37 % ID/g; in data set [3], 0.22 % ID/g; in data set [4], 0.25 % ID/g. Further, in data set [5], the Ratio is on record as 1.9.

In the case of `NC(Cc1ccc(O)c(CC[18F])c1)C(=O)O` (stereo not given), in data set [1], the logP was -1.37. Besides, the Drug uptake is 0.12 % ID/g in data set [2], 0.76 % ID/g in data set [3] and 0.06 % ID/g in data set [4]. In data set [5], the Ratio is reported as 2.92.

As to `COc1ccc(CC(N)C(=O)O)cc1CCC[18F]` (stereo not given), in data set [1], the logP was -0.29. The Drug uptake is 0.34 % ID/g in data set [2], 0.18 % ID/g in data set [3] and 0.24 % ID/g in data set [4]. In addition, the Ratio in data set [5] is 2.6.
